Results taken from ChEMBL document CHEMBL3351905, “Cyclic Penta- and Hexaleucine Peptides without N-Methylation Are Orally Absorbed” (ACS Med Chem Lett, 2014).
Peptide text beside a SMILES is read from it.

Columns and labels:
[1] = Permeability in human Caco2 cells at 10 uM by LC-MS method; format: ADME, cell-based; conditions: caco-2, 10 µM
In short: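 Caco-2 monolayers; compound at 10 μM, cyclosporin A comparator at 30 μM; medium 0.05% DMSO in HEPES buffer, pH 7.4, 37 °C; apparent permeability in cm·s–1.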

[2] = Apparent permeability in RRCK cells at 8 uM at pH 7.4 incubated for 2 hrs by LC-MS/MS method; format: ADME, cell-based, Canis lupus familiaris, MDCKII-LE; conditions: dog, MDCK
[3] = Oral bioavailability in Wistar rat at 10 mg/kg measured over 8 hrs by LC-MS method; format: ADME, organism-based; conditions: in vivo
[4] = Apparent permeability in RRCK cells at 8 uM at pH 7.4 incubated for 2 hrs by LC-MS/MS method relative to CSA; format: ADME, cell-based, Canis lupus familiaris; conditions: dog, mdckii-le, pH 7.4, 2 h
In short: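 RRCK monolayers (no active transporters); compound at 8 μM alongside cyclosporin A at 8 μM; medium 0.05% DMSO in HEPES buffer, pH 7.4, 37 °C; apparent permeability expressed in cm·s–1.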

[5] = Clearance in Wistar rat at 1 mg/kg, iv by LC-MS method; format: ADME, organism-based; set-up: dose 1 mg/kg, route intravenous; conditions: in vivo

Row | SMILES | permeability [1] | Papp at 2 h, 8 µM [2] | bioavailability [3] | fold change (FC) [4] | clearance [5]
1 | CC(C)C[C@@H]1NC(=O)[C@H](CC(C)C)NC(=O)[C@H](CC(C)C)NC(=O)[C@@H](CC(C)C)NC(=O)[C@H](CC(C)C)NC(=O)[C@H](CC(C)C)NC1=O | permeable | > 1 ×10⁻⁶ cm/s | 9% | 2 | 24.1 mL/min/kg
2 | CC(C)C[C@@H]1NC(=O)[C@H](CC(C)C)NC(=O)[C@H](CC(C)C)NC(=O)[C@H](CC(C)C)NC(=O)[C@H](CC(C)C)NC(=O)[C@H](CC(C)C)NC1=O | permeable | > 1 ×10⁻⁶ cm/s | 17% | 2 | 4.7 mL/min/kg
3 | CC(C)C[C@@H]1NC(=O)[C@H](CC(C)C)NC(=O)[C@H](CC(C)C)NC(=O)[C@H](CC(C)C)NC(=O)[C@H](CC(C)C)NC1=O (cyclo(LLLLL)) | permeable | 1.7 ×10⁻⁶ cm/s | 4% |  | 
